The source of these data is ChEMBL document CHEMBL2417474, “Synthesis, antiproliferative and anti-inflammatory activities of some novel 6-aryl-2-(p-(methanesulfonyl)phenyl)-4,5-dihydropyridazi-3(2H)-ones” (Eur J Med Chem, 2013).

For data set [1], the system named is Rattus norvegicus. The experiment in a line: Antiinflammatory activity in Wistar rat assessed as inhibition of carrageenan-induced paw edema at 0.05 mmol/kg, po administered 30 mins prior challenge measured after 3 hrs. It counts as functional. The essentials:
(§1)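 Wistar rats of either sex, 150–175 g, fasted 16 h, 6 per group. Dosed orally at 0.05 mmol/kg, suspended in 1% CMC in water (10 ml/kg). 30 min later, 0.1 ml of 1% carrageenan in saline injected subplantar into the left hind paw. Paw volume read by plethysmometer at 0, 3 and 5 h. % inhibition = (1 − Vt/Vc) × 100 against the vehicle group.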
(The carrageenan paw model is a standard test of acute inflammation.)

Data set [2] deals with Rattus norvegicus. The experiment in a line: Antiinflammatory activity in Wistar rat assessed as inhibition of carrageenan-induced paw edema at 0.05 mmol/kg, po administered 30 mins prior challenge measured after 5 hrs. The format is functional. The gist of the method: as §1
Another data set deals with HL-60(TB). The experiment in a line: Growth inhibition of human HL-60(TB) cells assessed as cell growth at 10 uM after 48 hrs by sulforhodamine B assay. It counts as functional. Conditions: HL-60, 48 h, read-out: Activity. (In general: In SRB staining, fixed cells bind dye roughly in proportion to their protein.)
The subject of another data set is UO-31. Kind of data set: Growth inhibition of human UO31 cells assessed as cell growth at 10 uM after 48 hrs by sulforhodamine B assay. It counts as functional. As to conditions: UO-31, 48 h, read-out: Activity. The gist of the method:
(§2)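 Single-dose NCI screen. Tumor lines were cultured in medium with 5% fetal calf serum and 2 mM L-glutamine, preincubated 24 h, then given compound in DMSO. After 48 h continuous exposure, cell growth was estimated by sulforhodamine B protein assay.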

Data set [3] concerns Rattus norvegicus. The experiment in a line: Ulcerogenic activity in Wistar albino rat at 0.15 mmol/kg, po measured after 6 hrs. It counts as toxicity, organism-based. As to conditions: in vivo. The essentials:
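Acute gastric ulcer test in Wistar rats (160–220 g) fasted 24 h, randomized into groups of six. Compound (0.15 mmol/kg) suspended in 1% w/v CMC in distilled water (10 ml/kg vehicle) was given orally, with vehicle and etoricoxib groups alongside. Animals were sacrificed under deep ether anesthesia 6 h after dosing.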

The subject of the next data set is NCI-H522. The experiment in a line: Growth inhibition of human NCI-H522 cells assessed as cell growth at 10 uM after 48 hrs by sulforhodamine B assay. The format is functional. Conditions: NCI-H522, 48 h, read-out: Activity.
The test system of the next data set is NCI-H23. The experiment in a line: Growth inhibition of human NCI-H23 cells assessed as cell growth at 10 uM after 48 hrs by sulforhodamine B assay. The format is functional. As to conditions: NCI-H23, 48 h, read-out: Activity.
Data set [4] in a line: Growth inhibition of human NCI-ADR-RES cells assessed as cell growth at 10 uM after 48 hrs by sulforhodamine B assay. The format is functional. As to conditions: read-out: Activity.
In another data set the test system is MOLT-4. The experiment in a line: Growth inhibition of human MOLT4 cells assessed as cell growth at 10 uM after 48 hrs by sulforhodamine B assay. The format is functional. As to conditions: MOLT-4, 48 h, read-out: Activity.
The test system of another data set is K562. The experiment in a line: Growth inhibition of human K562 cells assessed as cell growth at 10 uM after 48 hrs by sulforhodamine B assay. The format is functional. Conditions: K562, 48 h, read-out: Activity.
In another data set the test system is SR. The experiment in a line: Growth inhibition of human SR cells assessed as cell growth at 10 uM after 48 hrs by sulforhodamine B assay. It counts as functional. As to conditions: read-out: Activity. The essentials: as §2
The test system of another data set is MDA-MB-435. Kind of data set: Growth inhibition of human MDA-MB-435 cells assessed as cell growth at 10 uM after 48 hrs by sulforhodamine B assay. It counts as functional. Conditions: MDA-MB-435, 48 h, read-out: Activity.
The next data set has as its system RPMI-8226. Kind of data set: Growth inhibition of human RPMI8226 cells assessed as cell growth at 10 uM after 48 hrs by sulforhodamine B assay. It counts as functional. Conditions: RPMI-8226, 48 h, read-out: Activity.
A short description of data set [5]: Growth inhibition of human Hs 578T cells assessed as cell growth at 10 uM after 48 hrs by sulforhodamine B assay. It counts as functional. Conditions: read-out: Activity.
The subject of a further data set is OVCAR-3. Kind of data set: Growth inhibition of human OVCAR3 cells assessed as cell growth at 10 uM after 48 hrs by sulforhodamine B assay. The format is functional. Conditions: OVCAR-3, 48 h, read-out: Activity.
The nature of data set [6]: Growth inhibition of human EKVX cells assessed as cell growth at 10 uM after 48 hrs by sulforhodamine B assay. As to conditions: read-out: Activity. It counts as functional.
In a further data set the test system is T47D. Kind of data set: Growth inhibition of human T47D cells assessed as cell growth at 10 uM after 48 hrs by sulforhodamine B assay. The format is functional. Conditions: read-out: Activity. The gist of the method:
as §2

Another data set concerns SF-295. The experiment in a line: Growth inhibition of human SF295 cells assessed as cell growth at 10 uM after 48 hrs by sulforhodamine B assay. Conditions: SF-295, 48 h, read-out: Activity. It counts as functional.
In the next data set the test system is MDA-MB-468. The experiment in a line: Growth inhibition of human MDA-MB-468 cells assessed as cell growth at 10 uM after 48 hrs by sulforhodamine B assay. The format is functional. As to conditions: MDA-MB-468, 48 h, read-out: Activity.
For another data set, the system named is SK-MEL-5. The experiment in a line: Growth inhibition of human SK-MEL-5 cells assessed as cell growth at 10 uM after 48 hrs by sulforhodamine B assay. The format is functional. Conditions: SK-MEL-5, 48 h, read-out: Activity.
Another data set concerns CAKI-1. The experiment in a line: Growth inhibition of human CAKI-1 cells assessed as cell growth at 10 uM after 48 hrs by sulforhodamine B assay. It counts as functional. As to conditions: CAKI-1, 48 h, read-out: Activity.

As to `CS(=O)(=O)c1ccc(N2N=C(c3ccc(Cl)c(Cl)c3)CCC2=O)cc1`, the values for the inhibition in vivo at 50 µmol/kg in the data set on Rattus norvegicus [1] and with Rattus norvegicus [2] were 26.6% and 34.2%, respectively.
For the molecule `CS(=O)(=O)c1ccc(N2N=C(c3ccc(O)c(Cl)c3)CCC2=O)cc1`, the inhibition in vivo at 50 µmol/kg amounted to 43.3% with Rattus norvegicus [1] and 55.2% in the data set on Rattus norvegicus [2]. Moreover, the growth at 10 µM in the data set on HL-60(TB) worked out at 66.7%.
Regarding `Cc1ccc(O)c(C2=NN(c3ccc(S(C)(=O)=O)cc3)C(=O)CC2)c1`, the inhibition in vivo at 50 µmol/kg with Rattus norvegicus [1] worked out at 66.6%; in the data set with Rattus norvegicus [2], 86.8%. Moreover, in the data set on UO-31, the growth at 10 µM turned out to be 70%. Besides, in the data set on Rattus norvegicus [3], the Activity result is listed as “Non-toxic”.
For the molecule `Cc1cc(C2=NN(c3ccc(S(C)(=O)=O)cc3)C(=O)CC2)ccc1O`, the inhibition in vivo at 50 µmol/kg in the data set on Rattus norvegicus [1] worked out at 26.6%; in the data set with Rattus norvegicus [2] it was 60.5%.
Turning to `CS(=O)(=O)c1ccc(N2N=C(c3ccccc3)CCC2=O)cc1`, the figures for the inhibition in vivo at 50 µmol/kg in the data set on Rattus norvegicus [1] and in the data set on Rattus norvegicus [2] were 26.6% and 47.3%, respectively.
Turning to `CS(=O)(=O)c1ccc(N2N=C(c3ccc(Cl)cc3)CCC2=O)cc1`, the inhibition in vivo at 50 µmol/kg with Rattus norvegicus [1] worked out at 26.6%; in the data set with Rattus norvegicus [2], 36.8%. The figures for the growth at 10 µM (in the data set on NCI-H522; in the data set with NCI-H23; in data set [4]) were 25.4%, 65.3% and 58.3%, respectively.
As for `CS(=O)(=O)c1ccc(N2N=C(c3ccc(Br)cc3)CCC2=O)cc1`, the inhibition in vivo at 50 µmol/kg was determined as 10% in the data set on Rattus norvegicus [1] and 31.5% with Rattus norvegicus [2].
For `CS(=O)(=O)c1ccc(N2N=C(c3ccc(F)cc3)CCC2=O)cc1`, the inhibition in vivo at 50 µmol/kg in the data set on Rattus norvegicus [1] was determined as 60%; in the data set on Rattus norvegicus [2], 73.6%. Also, the growth at 10 µM in the data set on MOLT-4 worked out at 44.7%; in the data set with K562, 41.8%.
Consider `COc1ccc(C2=NN(c3ccc(S(C)(=O)=O)cc3)C(=O)CC2)cc1`, for which the growth at 10 µM in the data set with SR was 64%; with UO-31 it was 62.1%; in the data set on MDA-MB-435 it was 7.92%. The inhibition in vivo at 50 µmol/kg is 46.7% in the data set on Rattus norvegicus [1] and 68.4% in the data set on Rattus norvegicus [2].
For `CC(C)(C)c1ccc(C2=NN(c3ccc(S(C)(=O)=O)cc3)C(=O)CC2)cc1`, the inhibition in vivo at 50 µmol/kg in the data set on Rattus norvegicus [1] amounted to 50%; in the data set on Rattus norvegicus [2] it was 68.4%. The growth at 10 µM in the data set with RPMI-8226 amounted to 69.6%; in data set [5] it was 70.7%.
Take `CS(=O)(=O)c1ccc(N2N=C(c3ccc(-c4ccccc4)cc3)CCC2=O)cc1`: the inhibition in vivo at 50 µmol/kg worked out at 6.6% in the data set on Rattus norvegicus [1] and 21% in the data set on Rattus norvegicus [2]. Moreover, the growth at 10 µM with OVCAR-3 amounted to 42.1%; in data set [5], 64.6%; in data set [6] it was 29.6%.
In the case of `CS(=O)(=O)c1ccc(N2N=C(c3ccc(Oc4ccccc4)cc3)CCC2=O)cc1`, the growth at 10 µM in the data set with T47D came to 44.4%; in the data set on UO-31, 48.8%; with SF-295 it was 28.8%; in the data set on MDA-MB-468 it was 41.6%; in data set [6] it was 20.1%; in the data set with SK-MEL-5 it was 35.1%. The growth at 10 µM in the data set on CAKI-1 amounted to 49.8%; in the data set with K562, 39.7%. The inhibition in vivo at 50 µmol/kg in the data set on Rattus norvegicus [1] was 50%; in the data set with Rattus norvegicus [2] it was 65.7%.
With `COc1ccc(C2=NN(c3ccc(S(C)(=O)=O)cc3)C(=O)CC2)cc1OC`, the inhibition in vivo at 50 µmol/kg came out at 66.6% in the data set with Rattus norvegicus [1] and 82.4% with Rattus norvegicus [2]. Also, the Activity entry in the data set on Rattus norvegicus [3] is “Non-toxic”.
For `Cc1ccc(-c2ncc(Cl)cc2-c2ccc(S(C)(=O)=O)cc2)cn1` [ETORICOXIB], the inhibition in vivo at 50 µmol/kg with Rattus norvegicus [1] came to 83.3%; with Rattus norvegicus [2], 86.8%.

In general, inhibition in vivo refers to the relative decrease from the control value, in per cent.
